According to ChEMBL document CHEMBL1208776, “Design, synthesis and evaluation of a novel double pro-drug: INX-08189. A new clinical candidate for hepatitis C virus” (Bioorg Med Chem Lett, 2010):

Experiments:
Carboxypeptidase A = test: Half life in carboxypeptidase A assay
[1] = Cytotoxicity against human HuH7 cells; format: cell-based, Huh-7
Hepatitis C virus = test: Antiviral activity against HCV genotype 1b in Huh7 cells assessed as inhibition of viral replication by cell-based replicon assay; format: functional, organism-based, Hepacivirus hominis; conditions: Huh-7
[2] = (§1) Permeability across human Caco-2 cells from apical to basolateral side in human Caco2 cell membrane; format: ADME, cell-based; conditions: read-out: permeability
Summary of the method: (§2)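 Caco-2 monolayers were grown for 27 days (resistance 600 ohms/cm²). Apical-to-basal transport was measured as % transported in 80 min, with permeability expressed in cm/s.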

Hepatocyte = test: Cmax in primary human hepatocytes after 2uM treatment; format: ADME, cell-based
Summary of the method: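 Primary human hepatocytes were incubated with 2 µM compound. Intracellular 2′-C-methyl guanosine triphosphate was measured over 48 h and expressed as pmol/10⁶ cells. Cmax and decay half-life were estimated from the time course.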

Caco-2 = test: as §1; format: ADME, cell-based
Summary of the method: as §2

[3] = human, HuH7 cells, read-out: CC50

Row | Structure (SMILES) | half-life (Carboxypeptidase A) | CC50 ([1]; Homo sapiens, Huh-7) | EC50 (Hepatitis C virus) | EC90 (Hepatitis C virus) | Papp A→B [2] | CC50 [1, 3] | Cmax_triphosphate (Hepatocyte) | permeability (Caco-2)
1 | COc1nc(N)nc2c1ncn2[C@@H]1O[C@H](CO[P@](=O)(N[C@@H](C)C(=O)OCC(C)(C)C)Oc2cccc3ccccc23)[C@@H](O)[C@@]1(C)O | 17 min |  |  |  |  |  |  | 
2 | COc1nc(N)nc2c1ncn2[C@@H]1O[C@H](CO)[C@@H](O)[C@@]1(C)O [BETA-2'-C-METHYL-6-O-METHYL GUANOSINE] |  | > 100000 nM | 5200 nM | 21000 nM |  |  |  | 
3 | COc1nc(N)nc2c1ncn2[C@@H]1O[C@H](COP(=O)(N[C@H](C)C(=O)OCC(C)(C)C)Oc2cccc3ccccc23)[C@@H](O)[C@@]1(C)O (stereo partly drawn) |  | 51000 nM | 240 nM | 580 nM |  |  |  | 
4 | CCCOC(=O)[C@H](C)NP(=O)(OC[C@H]1O[C@@H](n2cnc3c(OC)nc(N)nc32)[C@](C)(O)[C@@H]1O)Oc1cccc2ccccc12 (stereo partly drawn) |  | 13000 nM | 30 nM | 100 nM |  |  |  | 
5 | COc1nc(N)nc2c1ncn2[C@@H]1O[C@H](COP(=O)(N[C@@H](C)C(=O)OCc2ccccc2)Oc2cccc3ccccc23)[C@@H](O)[C@@]1(C)O (stereo partly drawn) |  | 12000 nM | 30 nM | 100 nM | 4.02 ×10⁻⁶ cm/s |  |  | 
6 | COc1nc(N)nc2c1ncn2[C@@H]1O[C@H](COP(=O)(N[C@@H](C)C(=O)OCCC(C)(C)C)Oc2cccc3ccccc23)[C@@H](O)[C@@]1(C)O (stereo partly drawn) |  | 14000 nM | 20 nM | 80 nM |  |  |  | 
7 | COc1nc(N)nc2c1ncn2[C@@H]1O[C@H](COP(=O)(N[C@@H](CCSC)C(=O)OCC(C)(C)C)Oc2cccc3ccccc23)[C@@H](O)[C@@]1(C)O (stereo partly drawn) |  | 28000 nM | 60 nM | 190 nM |  |  |  | 
8 | COc1nc(N)nc2c1ncn2[C@@H]1O[C@H](CO[P@@](=O)(N[C@@H](C)C(=O)OCC(C)(C)C)Oc2cccc3ccccc23)[C@@H](O)[C@@]1(C)O | 20 min |  |  |  |  |  |  | 
9 | COc1nc(N)nc2c1ncn2[C@@H]1O[C@H](COP(=O)(N[C@H](C(=O)OCC(C)(C)C)C(C)C)Oc2cccc3ccccc23)[C@@H](O)[C@@]1(C)O (stereo partly drawn) |  | 33000 nM | 190 nM | 640 nM |  |  |  | 
10 | CC[C@H](C)[C@H](NP(=O)(OC[C@H]1O[C@@H](n2cnc3c(OC)nc(N)nc32)[C@](C)(O)[C@@H]1O)Oc1cccc2ccccc12)C(=O)OCC(C)(C)C (stereo partly drawn) |  | 18000 nM | 860 nM | 2530 nM |  |  |  | 
11 | COc1nc(N)nc2c1ncn2[C@@H]1O[C@H](COP(=O)(N[C@@H](C)C(=O)OC2CCCCC2)Oc2cccc3ccccc23)[C@@H](O)[C@@]1(C)O (stereo partly drawn) |  | 6000 nM | 30 nM | 90 nM |  |  |  | 
12 | COc1nc(N)nc2c1ncn2[C@@H]1O[C@H](COP(=O)(N[C@@H](C)C(=O)OC2CCCC2)Oc2cccc3ccccc23)[C@@H](O)[C@@]1(C)O (stereo partly drawn) |  | 9000 nM | 30 nM | 80 nM |  |  |  | 
13 | COc1nc(N)nc2c1ncn2[C@@H]1O[C@H](COP(=O)(N[C@@H](CC(C)C)C(=O)OCC(C)(C)C)Oc2cccc3ccccc23)[C@@H](O)[C@@]1(C)O (stereo partly drawn) |  | 14000 nM | 70 nM | 230 nM |  |  |  | 
14 | COc1nc(N)nc2c1ncn2[C@@H]1O[C@H](COP(=O)(N[C@@H](C)C(=O)OCC(C)(C)C)Oc2cccc3ccccc23)[C@@H](O)[C@@]1(C)O (stereo partly drawn) [BMS-986094] |  |  | 10 nM | 40 nM |  | 7000 nM | 80 pmol/10^6cells | 2.7%
15 | COc1nc(N)nc2c1ncn2[C@@H]1O[C@H](COP(=O)(N[C@@H](C)C(=O)OC(C)C)Oc2cccc3ccccc23)[C@@H](O)[C@@]1(C)O (stereo partly drawn) |  | > 100000 nM | 540 nM | 1700 nM |  |  |  | 
16 | C[C@H](NP(=O)(OC[C@H]1O[C@@H](n2cnc3c(=O)[nH]c(N)nc32)[C@](C)(O)[C@@H]1O)Oc1cccc2ccccc12)C(=O)OCC(C)(C)C (stereo partly drawn) |  |  | 72 nM | 270 nM |  | > 100000 nM |  | < 0.5%
